From ChEMBL document CHEMBL1122682, “Synthesis of potent heptapeptide analogues of cholecystokinin” (1984)
*1 amine or outer side, *2 acyl side, *3 side chain or, on linkers, in order; H or OH if unused. Where a SMILES comes first, the peptide text is derived from it. [ ]: non-standard residue; d: D form. X1 = O=C([C@@H]1C[C@@H](OS(=O)(=O)O)CN1[*:1])[*:2]; Thr(SO3H) = C[C@@H](OS(=O)(=O)O)[C@H](N)C(=O)O; sY = N[C@@H](Cc1ccc(OS(=O)(=O)O)cc1)C(=O)O

Experiments:
Assay type in all cases: functional
Rattus norvegicus = experiment: Compound was evaluated for (in vivo) gastrin like activity measured on perfused rat stomach after intravenous administration
Outline: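 Male Wistar rats (~250 g), perfused stomach; peptides given iv in physiological saline at 10, 20, 40, 80, 160 and 320 ng; secreted HCl measured by conductometric titration. Pentagastrin standard at 10–80 ng, taken as 100%. Relative potency expressed as a percentage; 10 animals per compound; detection limit 1–2% of pentagastrin.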

Oryctolagus cuniculus = species on record: Oryctolagus cuniculus; experiment: Compound was evaluated for cholecystokinin activity measured in isolated rabbit gallbladder strips (in vitro)
Outline: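 Tension changes recorded with a force-displacement transducer. Dose-response curves were run for CCK-8 and each analogue, with five determinations per compound. ED50 and maximal response came from direct observation and a Dowd-Riggs linear transformation. Activity is relative to CCK-8 (100%), reported as mean ± SEM.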

Mus musculus [1] = experiment: Anticonvulsive potency against picrotoxin induced (6 mg/kg sc) convulsions in mice, first tonic seizure
Outline: (§1)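 Male CFLP mice (25–35 g), 10 per group. Peptides in physiological saline given ip at 0.8 μmol/kg (1 mg/kg for CCK-8) 10 min before picrotoxin 6 mg/kg sc. Latency to first tonic seizure and time of death recorded over 60 min; a score of 60 is given if neither occurs. Percentage prolongation of mean saline-control latency is expressed relative to CCK-8. Student's t test vs saline controls.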

Mus musculus [2] = experiment: Anticonvulsive activity against picrotoxin-induced (6 mg/kg sc) convulsions in mice, time of death; outline: as §1

Compound `CSCC[C@H](NC(=O)[C@H](Cc1ccc(OS(=O)(=O)[O-])cc1)NC(C)=O)C(=O)NCC(=O)N[C@H](Cc1c[nH]c2ccccc12)C(=O)N[C@@H](CCSC)C(=O)N[C@@H](CC(=O)O)C(=O)N[C@@H](Cc1ccccc1)C(N)=O.[Na+]` has an Activity (Rattus norvegicus) of 0%, an Activity (Oryctolagus cuniculus) of 0.7% and an Activity (Mus musculus [1]) of 65%. It also gave an Activity (Mus musculus [2]) of 45%.

`CSCC[C@H](NC(=O)[C@H](Cc1c[nH]c2ccccc12)NC(=O)[C@@H](C)NC(=O)[C@H](CCSC)NC(=O)[C@H](Cc1ccc(OS(=O)(=O)[O-])cc1)NC(C)=O)C(=O)N[C@@H](CC(=O)O)C(=O)N[C@@H](Cc1ccccc1)C(N)=O.[Na+]` showed an Activity (Rattus norvegicus) of 0%, an Activity (Oryctolagus cuniculus) of 40% and an Activity (Mus musculus [1]) of 100%. For the same compound, the Activity (Mus musculus [2]) was 115%.

`CSCC[C@H](NC(=O)[C@H](Cc1ccc(O)cc1)NC(C)=O)C(=O)NCC(=O)N[C@@H](Cc1c[nH]c2ccccc12)C(=O)N[C@@H](CCSC)C(=O)N[C@@H](COS(=O)(=O)[O-])C(=O)N[C@@H](Cc1ccccc1)C(N)=O.[Na+]` was tested, and the Activity (Rattus norvegicus) was 40% and the Activity (Oryctolagus cuniculus) was 0.3%.

In the case of `CSCC[C@H](NC(=O)[C@H](Cc1ccc(OS(=O)(=O)[O-])cc1)NC(C)=O)C(=O)NCC(=O)N[C@@H](Cc1c[nH]c2ccccc12)C(=O)N[C@@H](CCSC)C(=O)N[C@@H](COS(=O)(=O)[O-])C(=O)N[C@@H](Cc1ccccc1)C(N)=O.[Na+].[Na+]`, the Activity (Rattus norvegicus) is reported as 0%, the Activity (Oryctolagus cuniculus) is reported as 190% and the Activity (Mus musculus [1]) is reported as 66%. The Activity (Mus musculus [2]) was 121%.

With `CSCC[C@H](NC(=O)[C@H](Cc1ccc(OS(=O)(=O)[O-])cc1)NC(C)=O)C(=O)NCC(=O)N[C@@H](Cc1c[nH]c2ccccc12)C(=O)N[C@H](CCSC)C(=O)N[C@@H](CC(=O)O)C(=O)N[C@@H](Cc1ccccc1)C(N)=O.[Na+]` the Activity (Rattus norvegicus) was 0%, the Activity (Oryctolagus cuniculus) was 0.6% and the Activity (Mus musculus [1]) was 21%. The Activity (Mus musculus [2]) was 0%.

Work on `CSCC[C@H](NC(=O)[C@H](Cc1ccc(O)cc1)NC(C)=O)C(=O)NCC(=O)N[C@@H](Cc1c[nH]c2ccccc12)C(=O)N[C@@H](CCSC)C(=O)N[C@H](C(=O)N[C@@H](Cc1ccccc1)C(N)=O)[C@@H](C)OS(=O)(=O)[O-].[Na+]` (Ac-YMGWM[Thr(SO3H)]F-NH2) yielded an Activity (Rattus norvegicus) of 25% and an Activity (Oryctolagus cuniculus) of 0.2%.

`CSCC[C@H](NC(=O)[C@H](Cc1ccc(O)cc1)NC(C)=O)C(=O)NCC(=O)N[C@@H](Cc1c[nH]c2ccccc12)C(=O)N[C@@H](CCSC)C(=O)N1C[C@H](OS(=O)(=O)[O-])C[C@H]1C(=O)N[C@@H](Cc1ccccc1)C(N)=O.[Na+]` (Ac-YMGWM[X1]F-NH2) showed an Activity (Rattus norvegicus) of 0% and an Activity (Oryctolagus cuniculus) of 0.3%.

`CSCC[C@H](NC(=O)[C@H](Cc1ccc(OS(=O)(=O)[O-])cc1)NC(C)=O)C(=O)NCC(=O)N[C@@H](Cc1c[nH]c2ccccc12)C(=O)N[C@@H](CCSC)C(=O)N[C@H](C(=O)N[C@@H](Cc1ccccc1)C(N)=O)[C@@H](C)OS(=O)(=O)[O-].[Na+].[Na+]` (Ac-[sY]MGWM[Thr(SO3H)]F-NH2) gave an Activity (Rattus norvegicus) of 0%, an Activity (Oryctolagus cuniculus) of 166% and an Activity (Mus musculus [1]) of 146%. For the same compound, the Activity (Mus musculus [2]) was 115%.

Compound `CSCC[C@H](NC(=O)[C@H](Cc1ccc(OS(=O)(=O)[O-])cc1)NC(C)=O)C(=O)NCC(=O)N[C@@H](Cc1c[nH]c2ccccc12)C(=O)N[C@@H](CCSC)C(=O)N1C[C@H](OS(=O)(=O)[O-])C[C@H]1C(=O)N[C@@H](Cc1ccccc1)C(N)=O.[Na+].[Na+]` (Ac-[sY]MGWM[X1]F-NH2) has an Activity (Rattus norvegicus) of 0%, an Activity (Oryctolagus cuniculus) of 300% and an Activity (Mus musculus [1]) of 79%. For the same compound, the Activity (Mus musculus [2]) was 121%.

`CSCC[C@H](NC(=O)[C@H](Cc1ccc(OS(=O)(=O)O)cc1)NC(=O)[C@@H](N)CC(=O)O)C(=O)NCC(=O)N[C@@H](Cc1c[nH]c2ccccc12)C(=O)N[C@@H](CCSC)C(=O)N[C@@H](CC(=O)O)C(=O)N[C@@H](Cc1ccccc1)C(N)=O` [SINCALIDE] showed an Activity (Rattus norvegicus) of 0%, an Activity (Oryctolagus cuniculus) of 100% and an Activity (Mus musculus [1]) of 100%. It also gave an Activity (Mus musculus [2]) of 100%.

Work on H-GWMDF-NH2 yielded an Activity (Rattus norvegicus) of 100%, an Activity (Oryctolagus cuniculus) of 0% and an Activity (Mus musculus [1]) of 62%. For the same compound, the Activity (Mus musculus [2]) was 38%.
